{"source": "paper PMC5472421", "about": "(Drug Design, Development and Therapy, 2017)", "key": {"[1]": {"assay": "Conversion of EM-FU to 5-FU by monkey liver microsomes", "format": "in vitro ADME", "settings": "1 mM, 60 min", "method_in_brief": "(§1)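 EM-FU (1 mM) was incubated for 60 min with liver microsomes (0.85 mg protein) from each species, with tegafur as positive control. 5-FU formed was quantified by HPLC. Assays were run in triplicate and reported as mean ± SD.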"}, "[2]": {"assay": "Conversion of EM-FU to 5-FU by rat liver microsomes", "format": "in vitro ADME", "settings": "1 mM, 60 min", "method_in_brief": "as §1"}, "[3]": {"assay": "Conversion of EM-FU to 5-FU by dog liver microsomes", "format": "in vitro ADME", "settings": "1 mM, 60 min", "method_in_brief": "as §1"}, "[4]": {"assay": "Conversion of EM-FU to 5-FU by human liver microsomes", "format": "in vitro ADME", "settings": "1 mM, 60 min", "method_in_brief": "as §1"}, "[5]": {"format": "in vitro ADME", "settings": "rat serum, liver and small intestine homogenates", "method_in_brief": "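Test compound (1 mM) was incubated at 37°C with rat serum or 20% (w/v) liver or small-intestine homogenates for 10, 20, 30 and 60 min. Reactions were stopped with 10% TCA and spun at 3,000× g for 10 min. Supernatants were neutralised with 2 M KOH, and EM-FU, CDHP, CTA and 5-FU were measured by HPLC. Results are means of duplicate assays.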"}, "[6]": {"tested_on": "CYP1A2, CYP2A6, CYP2E1, CYP3A4", "format": "in vitro ADME", "settings": "100 µM inhibitor; EM-FU 1 mM; human liver microsomes"}, "[7]": {"format": "in vivo, rat", "settings": "4 h after oral DFP-11207 53.4 mg/kg", "method_in_brief": "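AZ521 xenograft-bearing nude rats received 53.4 mg/kg (75 μmol/kg) test compound orally and were killed at 1, 2, 4, 8 and 12 h. Serum, small intestine and tumour were taken. Tissues were homogenised in 10 mM potassium phosphate-buffered saline (pH 7.2) and spun at 9,000× g for 30 min. Supernatants were extracted with 4 volumes of ethyl acetate, dried at 40°C, redissolved, and assayed for CTA and 5-FU by HPLC.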"}, "CoLo320DM cells": {"tested_on": "CoLo320DM cells", "format": "cell-based, human", "settings": "1-100 µM, 1 µM [6-3H] 5-FU, 37°C, 45 min", "method_in_brief": "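CoLo320DM cells in RPMI-1640 were incubated at 37°C for 45 min with 1 μM [6-3H]5-FU (37 kBq), alone or with 1–100 μM test compound or CTA. Acid was added and the mixture centrifuged. The neutralised acid-soluble fraction was run on silica TLC and the FUMP spot counted. RNA-incorporated label in the precipitate was extracted by the Schneider method. Results are means of duplicate assays.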"}, "[8]": {"target": "T1, orotate phosphoribosyltransferase (OPRT) (Homo sapiens, UniProt P11172)", "T1 sequence (P11172 1-480)": "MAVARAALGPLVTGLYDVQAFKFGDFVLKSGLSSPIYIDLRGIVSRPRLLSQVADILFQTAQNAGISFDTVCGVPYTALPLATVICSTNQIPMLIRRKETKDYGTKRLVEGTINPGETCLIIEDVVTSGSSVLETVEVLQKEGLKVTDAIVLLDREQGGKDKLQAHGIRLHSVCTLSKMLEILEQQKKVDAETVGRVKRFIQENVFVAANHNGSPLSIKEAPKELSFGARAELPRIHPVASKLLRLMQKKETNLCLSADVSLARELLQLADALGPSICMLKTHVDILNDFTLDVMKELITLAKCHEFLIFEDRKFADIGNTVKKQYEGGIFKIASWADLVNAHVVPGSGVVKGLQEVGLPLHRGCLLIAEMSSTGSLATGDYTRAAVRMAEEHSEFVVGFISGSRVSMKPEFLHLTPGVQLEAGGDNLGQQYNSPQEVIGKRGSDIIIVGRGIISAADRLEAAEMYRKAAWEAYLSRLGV", "settings": "cited from earlier work"}}, "data": [{"molecule": "CCOCn1cc(F)c(=O)[nH]c1=O", "note": "[EM-FU, 1-ethoxymethyl-5-fluorouracil]", "values": [{"measurement": "Conversion rate of EM-FU to 5-FU", "setting": "[1]", "value": "30 to 60", "unit": "pmol/min/mg"}, {"measurement": "Conversion rate of EM-FU to 5-FU", "setting": "[2]", "value": "30 to 60", "unit": "pmol/min/mg"}, {"measurement": "Conversion rate of EM-FU to 5-FU", "setting": "[3]", "value": "lowest conversion rate"}, {"measurement": "Conversion rate of EM-FU to 5-FU", "setting": "[4]", "value": "30 to 60", "unit": "pmol/min/mg"}, {"measurement": "Production of 5-FU from EM-FU by this enzymatic reaction", "setting": "[5]", "value": "not produced"}]}, {"molecule": "toleandomycin", "values": [{"measurement": "Inhibition of the conversion of EM-FU to 5-FU", "setting": "[6]", "value": "strongly inhibited"}]}, {"molecule": "O=c1[nH]cc(F)c(=O)[nH]1", "note": "[5-FU, 5-Fluorouracil]", "values": [{"measurement": "5-FU level in small intestine compared with CTA", "setting": "[7]", "value": "almost equal level"}, {"measurement": "5-FU levels in blood and tumor compared with CTA", "setting": "[7]", "value": "much higher than CTA"}]}, {"molecule": "O=c1cc(-c2ccccc2)oc2c1ccc1ccccc12", "note": "[α-naphthoflavone]", "values": [{"measurement": "Inhibition of the conversion of EM-FU to 5-FU", "setting": "[6]", "value": "strongly inhibited"}]}, {"molecule": "O=c1ccc2ccccc2o1", "note": "[coumarin]", "values": [{"measurement": "Inhibition of the conversion of EM-FU to 5-FU", "setting": "[6]", "value": "strongly inhibited"}]}, {"molecule": "O=C(O)c1cc(O)nc(O)c1", "note": "[CTA, citrazinic acid]", "values": [{"measurement": "Inhibition of incorporation of 5-FU into RNA", "setting": "CoLo320DM cells", "value": "did not inhibit"}, {"measurement": "Inhibition of intracellular phosphorylation of 5-FU", "setting": "CoLo320DM cells", "value": "did not inhibit"}, {"measurement": "Inhibition of OPRT activity (5-FU phosphorylation) in cell-free tumor extract", "setting": "[8]", "value": "strongly inhibit"}]}, {"molecule": "O=[N+]([O-])c1ccc(O)cc1", "note": "[p-nitrophenol]", "values": [{"measurement": "Inhibition of the conversion of EM-FU to 5-FU", "setting": "[6]", "value": "strongly inhibited"}]}]}
